In ChEMBL document CHEMBL4052593, “Pharmacokinetic Analysis and in Vivo Antitumor Efficacy of Taccalonolides AF and AJ” (J Nat Prod, 2017):
Activity calls are given as the source filed them. No cut-off for these calls is given here.

How the values were obtained:
Liver [1] = experiment: Intrinsic clearance in human liver microsomes in presence of NADPH by LC-MS/MS analysis; type: ADME, microsome
Mus musculus [2] = experiment: Clearance in athymic nude mouse at 300 ug, iv after 2 hrs by LC-MS analysis; type: ADME, organism-based; conditions: in vivo
Method in brief: (§1)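 Female athymic nude mice, 6–7 weeks old, got a 300 µg IV tail-vein bolus. Plasma was taken from 3–5 mice per time point (pre-dose, end of infusion, 0.25, 0.5, 1, 2 h), ethyl acetate-extracted and quantified by LC-MS against weighted (1/X2) calibration curves. Noncompartmental analysis: Cmax by inspection, t1/2 from the last two log points, AUC by linear trapezoid extrapolated to infinity, CL = dose/AUC.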

SCC-4 [3] = experiment: Antitumor activity against human SCC4 cells xenografted in athymic nude mouse assessed as tumor growth inhibition at 20 ug administered intratumorally on day 0 and day 3 measured every 2 to 4 days up to 2 weeks; type: functional, cell-based
Method in brief: (§2)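 Female athymic nude mice, 6–7 weeks old, received 1 × 10^6 SCC-4 cells subcutaneously in the rear flank. Treatment began when tumors averaged 200 mm3. Under isoflurane, tumors were injected directly on days 0 and 3 with drug in 100 µL PBS with final 8% ethanol, or with vehicle only; the total dose was split between the two days. Calipers were read every 2–4 days and volume taken as width × length × height. Body weight and toxicity were monitored. Groups were compared over 17 days by two-way ANOVA with Tukey post-hoc; time for tumors to reach 1,500 mm3 was also tracked.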

MDA-MB-435 [4] = experiment: Ratio of GI50 for human MDA-MB-435 cells in presence of 10% FBS to GI50 for human MDA-MB-435 cells in presence of 0.1% FBS; type: functional
Method in brief: (§3)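 MDA-MB-435 human melanoma cells were kept in IMEM with 10% FBS. They were tested across a concentration range in 0.1, 1 or 10% serum using sulforhodamine B, with cell density at drug addition as the cytotoxicity baseline. GI50 in 1% or 10% serum was divided by GI50 in 0.1% serum. Three independent experiments, each concentration in triplicate.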

Liver [5] = experiment: Half life in human liver microsomes in presence of NADPH by LC-MS/MS analysis; type: ADME, microsome
SCC-4 [6] = experiment: Antitumor activity against human SCC4 cells xenografted in athymic nude mouse assessed as tumor growth inhibition at 40 to 80 ug administered intratumorally on day 0 and day 3 measured on day 17 post dose; type: functional, cell-based; method in brief: as §2
HeLa = experiment: Antiproliferative activity against human HeLa cells after 48 hrs by SRB assay; type: functional, cell-based
SCC-4 [7] = experiment: Antitumor activity against human SCC4 cells xenografted in athymic nude mouse assessed as tumor burden at 80 ug administered intratumorally on day 0 and day 3 measured on day 10 post dose; type: functional; method in brief: as §2
Mus musculus [8] = experiment: Elimination half life in athymic nude mouse at 300 ug, iv after 2 hrs by LC-MS analysis; type: ADME, organism-based; conditions: in vivo; method in brief: as §1
SCC-4 [9] = experiment: Antitumor activity against human SCC4 cells xenografted in athymic nude mouse assessed as tumor growth inhibition administered intratumorally on day 0 and day 3 measured up to day 17 post dose; type: functional, cell-based; method in brief: as §2
MDA-MB-435 [10] = experiment: Antiproliferative activity against human MDA-MB-435 cells assessed as cell growth inhibition in presence of 0.1% FBS by sulforhodamine B assay; type: functional
Method in brief: (§4)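 MDA-MB-435 cells, normally kept in IMEM with 10% FBS and gentamicin, were exposed to concentration-response series in medium holding 0.1%, 1% or 10% serum. Growth was measured by sulforhodamine B staining. Cell density at the time of drug addition marked the line between antiproliferative and cytotoxic effect. GI50 was taken from the curves. Three independent experiments were run, each concentration in triplicate, reported as mean ± SEM.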

Liver [11] = experiment: Intrinsic clearance in human liver microsomes in absence of NADPH by LC-MS/MS analysis; type: ADME, microsome
SCC-4 [12] = experiment: Antitumor activity against human SCC4 cells xenografted in athymic nude mouse assessed as tumor growth inhibition at 40 to 80 ug administered intratumorally on day 0 and day 3 measured on day 14 post dose; type: functional, cell-based; method in brief: as §2
MDA-MB-435 [13] = experiment: Ratio of GI50 for human MDA-MB-435 cells in presence of 1% FBS to GI50 for human MDA-MB-435 cells in presence of 0.1% FBS; type: functional; method in brief: as §3
MDA-MB-435 [14] = experiment: Antiproliferative activity against human MDA-MB-435 cells assessed as cell growth inhibition in presence of 10% FBS by sulforhodamine B assay; type: functional; method in brief: as §4
Liver [15] = experiment: Half life in human liver microsomes in absence of NADPH by LC-MS/MS analysis; type: ADME, microsome
Mus musculus [16] = experiment: Cmax in athymic nude mouse at 300 ug, iv after 2 hrs by LC-MS analysis; type: ADME, organism-based; set-up: dose 300 ug, route intravenous; conditions: in vivo; method in brief: as §1
MDA-MB-435 [17] = experiment: Antiproliferative activity against human MDA-MB-435 cells assessed as cell growth inhibition in presence of 1% FBS by sulforhodamine B assay; type: functional; method in brief: as §4
Plasma = experiment: Drug uptake in athymic nude mouse plasma at 300 ug, iv after 2 hrs by LC-MS analysis; type: ADME, organism-based; conditions: in vivo; method in brief: as §1
Mus musculus [18] = experiment: Toxicity against athymic nude mouse xenografted with human SCC4 cells assessed as weight loss at 40 ug administered intratumorally on day 0 and day 3 measured up to day 17 post dose; conditions: in vivo, other
Method in brief: (§5)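 SCC-4 cells (1 × 10^6) were implanted subcutaneously in the rear flank of 6–7 week old female athymic nude mice. At an average tumor volume of 200 mm3, mice were grouped. Tumors were injected on days 0 and 3 with drug in 100 µL PBS containing 8% ethanol, or vehicle, under isoflurane. Mice were monitored for weight loss and toxicity; tumors were measured with calipers every 2–4 days.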

Mus musculus [19] = experiment: AUC in athymic nude mouse at 300 ug, iv after 2 hrs by LC-MS analysis; type: ADME, organism-based; set-up: dose 300 ug, time < 2 hr, route intravenous; conditions: in vivo; method in brief: as §1
MDA-MB-435 [20] = experiment: Antiproliferative activity against human MDA-MB-435 cells assessed as cell growth inhibition at 1 nM in presence of 0.1% FBS by sulforhodamine B assay relative to control; conditions: MDA-MB-435, read-out: GI
MDA-MB-435 [21] = experiment: Antiproliferative activity against human MDA-MB-435 cells assessed as cell growth inhibition at 1 nM in presence of 1% FBS by sulforhodamine B assay relative to control; conditions: MDA-MB-435, read-out: GI
MDA-MB-435 [22] = experiment: Antiproliferative activity against human MDA-MB-435 cells assessed as cell growth inhibition at 1 nM in presence of 10% FBS by sulforhodamine B assay relative to control; conditions: MDA-MB-435, read-out: GI
SCC-4 [23] = experiment: Antitumor activity against human SCC4 cells xenografted in athymic nude mouse assessed as reduction in tumor burden at 80 ug administered intratumorally on day 0 and day 3 measured on day 51 post dose; type: functional, cell-based; method in brief: as §2
SCC-4 [24] = experiment: Antitumor activity against human SCC4 cells xenografted in athymic nude mouse assessed as tumor growth inhibition at 40 ug administered intratumorally on day 0 and day 3 measured up to 2 weeks; type: functional, cell-based; method in brief: as §2
Mus musculus [25] = experiment: Toxicity in athymic nude mouse xenografted with human SCC4 cells assessed as weight loss at 40 ug administered intratumorally on day 0 and day 3 measured up to 2 weeks; conditions: in vivo, other, 336 h; method in brief: as §5

Row | SMILES | CLH (Liver [1]) | CL (Mus musculus [2]) | RatioGI50 (MDA-MB-435 [4]) | t1/2 (Liver [5]) | IC50 (HeLa) | Activity (SCC-4 [7]) | beta t1/2 (Mus musculus [8]) | GI50 (MDA-MB-435 [10]) | RatioGI50 (MDA-MB-435 [13]) | GI50 (MDA-MB-435 [14]) | t1/2 (Liver [15]) | Cmax (Mus musculus [16]) | GI50 (MDA-MB-435 [17]) | AUC (Mus musculus [19]) | also measured
1 | CC(=O)CC(c1ccccc1)c1c(O)c2ccccc2oc1=O (stereo not given) [WARFARIN] | 0 µL/min/mg | – | – | – | – | – | – | – | – | – | – | – | – | – | –
2 | CC(=O)O[C@H]1[C@H]2[C@H]([C@@H]3[C@@H](O)[C@@H]4[C@H]([C@H](C)[C@H]5O[C@]56OC(=O)[C@@](C)(O)[C@]46C)[C@@]3(C)[C@H]1OC(C)=O)[C@@H](O)C(=O)[C@H]1C[C@@H]3O[C@@H]3[C@H](OC(C)=O)[C@]21C | 15 µL/min/mg | 85 mL/h | 1.5 | 0.783 h | 4 nM | <1500 mm3 | 0.135 h | 6 nM | 1.2 | 9 nM | > 4 h | 19000 ng/mL | 7 nM | 3500 ng·h/mL | TGI (SCC-4 [3]): inactive; TGI (SCC-4 [6]): Active; TGI (SCC-4 [9]): Dose-dependent effect; CLH (Liver [11]): 300 µL/min/mg; TGI (SCC-4 [12]): Active; Drug uptake (Plasma): Not Active; Activity (Mus musculus [18]): Non-Toxic
3 | CC(=O)O[C@H]1C(=O)[C@@]2(C)[C@H]([C@H](OC(=O)c3ccccc3)[C@]3(O)C[C@H](OC(=O)[C@H](O)[C@@H](NC(=O)c4ccccc4)c4ccccc4)C(C)=C1C3(C)C)[C@]1(OC(C)=O)CO[C@@H]1C[C@@H]2O [PACLITAXEL] | – | – | – | – | – | – | – | 1 nM | – | 3.4 nM | – | – | 1.9 nM | – | inhibition of growth at 0.001 µM (MDA-MB-435 [20]): 54%; inhibition of growth at 0.001 µM (MDA-MB-435 [21]): 27%; inhibition of growth at 0.001 µM (MDA-MB-435 [22]): 9%
4 | CC(=O)O[C@@H]1[C@H]2[C@H]3[C@H]([C@H](OC(C)=O)[C@H](OC(C)=O)[C@]2(C)[C@H]2[C@H](C)[C@H]4O[C@]45OC(=O)[C@@](C)(O)[C@]5(C)[C@H]12)[C@]1(C)[C@H](C[C@@H]2O[C@@H]2[C@@H]1OC(C)=O)C(=O)[C@@H]3O | 8.3 µL/min/mg | 240 mL/h | 1.9 | 1.38 h | 24 nM | <1500 mm3 | 0.733 h | 25 nM | 1.2 | 47 nM | > 4 h | 8600 ng/mL | 30 nM | 1300 ng·h/mL | Activity (SCC-4 [23]): Active; TGI (SCC-4 [24]): Active; Activity (Mus musculus [25]): Non-Toxic
